Results taken from ChEMBL document CHEMBL1122758, “Studies of the mode of action of antitumor triazenes and triazines. 6. 1-Aryl-3-(hydroxymethyl)-3-methyltriazenes: synthesis, chemistry, and antitumor properties” (J Med Chem, 1984).
Blank lines part the entries; values can stand above or below the compound they belong to.

Experiments:
Mus musculus [1] = experiment: Compound was evaluated in vivo for antitumor activity against TLX5S Lymphoma implanted mice and percentage increase in life span (%ILS(T/C)) was reported at a optimal dose of 20 mg/Kg; type: functional
[2] = In vitro biological stability and half-life was measured in Earl's buffer at a pH 7.4 of at 37 degree Centigrade; type: physicochemical
Summary of the method: (§1)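 Decomposition was tracked by UV spectroscopy as the fall in absorbance over time at the compound's λmax. Half-life came from the slope of a log plot of extent of decomposition against time, assuming first-order kinetics. Line 4 used Earl's buffer (NaCl, NaHCO3, glucose, KCl, NaH2PO4, HCl to pH 7.4). Lines 5-11 used Sorensen's phosphate buffer, with KH2PO4 and Na2HPO4 mixed to the stated pH.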

[3] = In vitro biological stability and half-life was measured in phosphate buffer at a pH of 7.4 at 37 degree Centigrade; type: physicochemical; settings: pH 7.4; summary of the method: as §1
[4] = In vitro biological stability and half-life was measured in phosphate buffer at a pH 7.5 of at 25 degree Centigrade; type: physicochemical; summary of the method: as §1
[5] = In vitro biological stability and half-life was measured in phosphate buffer at a pH of 7.5 at 25 degree Centigrade; type: physicochemical; settings: pH 7.5; summary of the method: as §1
Mus musculus [6] = experiment: Compound was evaluated in vivo for antitumor activity against TLX5R Lymphoma implanted mice and percentage increase in life span (%ILS(T/C)) was reported at a optimal dose of 5 mg/Kg five times daily
Mus musculus [7] = experiment: Compound was evaluated in vivo for antitumor activity against TLX5R Lymphoma implanted mice and percentage increase in life span (%ILS(T/C)) was reported at a optimal dose of 20 mg/Kg five times daily.; type: functional
[8] = In vitro biological stability and half-life was measured by HPLC in Earl's buffer at a pH of 7.4 at 37 degree Centigrade; type: physicochemical; settings: pH 7.4
Summary of the method: (§2)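 Triazene incubated at 100 µg mL-1 in closed containers at 37 °C in pH 7.4 buffer: Earl's (NaCl, NaHCO3, glucose, KCl, NaH2PO4, HCl-adjusted) for line 1; 0.01 M Tris, HCl-adjusted, for line 2; Sorensen's KH2PO4/Na2HPO4 phosphate for line 3. Remaining triazene was followed by HPLC with 30% aqueous acetonitrile plus 0.1% diethylamine at 2 mL/min, and UV detection at the compound's λmax.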

[9] = In vitro biological stability and half-life was measured by HPLC in phosphate buffer at a pH of 7.4 at 37 degree Centigrade; type: physicochemical; settings: pH 7.4; summary of the method: as §2
[10] = In vitro biological stability and half-life was measured by HPLC in TRIS buffer at a pH of 7.4 at 37 degree Centigrade; type: physicochemical; settings: pH 7.4; summary of the method: as §2
[11] = In vitro biological stability and half-life was measured in phosphate buffer at a pH of 4.5 at 37 degree Centigrade; type: physicochemical; settings: pH 4.5; summary of the method: as §1
[12] = In vitro biological stability and half-life was measured in phosphate buffer at a pH of 5.2 at 37 degree Centigrade; type: physicochemical; settings: pH 5.2; summary of the method: as §1
[13] = In vitro biological stability and half-life was measured in phosphate buffer at a pH of 2.5 at 37 degree Centigrade; type: physicochemical; settings: pH 2.5; summary of the method: as §1
[14] = In vitro biological stability and half-life was measured in phosphate buffer at a pH of 3.5 at 37 degree Centigrade; type: physicochemical; settings: pH 3.5; summary of the method: as §1

Compound: CN(CO)/N=N/c1ccc(C(N)=O)cc1
ILS (T/C) (Mus musculus [1]): 62%

half-life [2]: 18.3 min
Compound: CCN=NNc1ccc(C#N)cc1

Compound: CC(=O)c1ccc(/N=N/N(C)CO)cc1
half-life [3]: 14.5 min
ILS (T/C) (Mus musculus [1]): 72%

Compound: CCN(CO)/N=N/c1ccc(C#N)cc1
ILS (T/C) (Mus musculus [1]): 0%

Compound: CN(CO)/N=N/c1ccc(C#N)cc1
ILS (T/C) (Mus musculus [1]): 54%

half-life [4]: 9 min
Compound: CCN=NNc1ccc(C(=O)OC)cc1

Compound: COC(=O)c1ccc(/N=N/N(C)CO)cc1
half-life [3]: 12.6 min
half-life [5]: 22 min
ILS (T/C) (Mus musculus [1]): 120%
ILS (T/C) (Mus musculus [6]): 0%

half-life [3]: 3.5 min
Compound: C/N=N/Nc1ccccc1

Compound: CN/N=N/c1ccc(C(=O)OC)cc1
half-life [3]: 12.1 min
half-life [5]: 35 min
ILS (T/C) (Mus musculus [7]): 4%
ILS (T/C) (Mus musculus [1]): 87%

half-life [8]: 66.6 min
half-life [9]: 15.1 min
half-life [10]: 36.2 min
half-life [3]: 13.8 min
Compound: CN=NNc1ccc(C(C)=O)cc1

half-life [4]: 7 min
Compound: CCN(CO)N=Nc1ccc(C(=O)OC)cc1

half-life [2]: 99 min
Compound: CN=NNc1ccc(C#N)cc1

Compound: COC(=O)c1ccc(/N=N/N(C)C)cc1
half-life [5]: > 1440 min
ILS (T/C) (Mus musculus [7]): 0%
ILS (T/C) (Mus musculus [1]): 58%

half-life [8]: 15.1 min
Compound: CCN=NNc1ccc(C(C)=O)cc1

Compound: COC(=O)c1ccc(/N=N/N(C)COC(=O)c2ccccc2)cc1
half-life [5]: 26.5 min
ILS (T/C) (Mus musculus [1]): 31%

Compound: CC(=O)c1ccc(/N=N/N(C)C)cc1
half-life [11]: 108 min
half-life [12]: > 1440 min
half-life [13]: 1.23 min
half-life [14]: 11.8 min
half-life [3]: > 1440 min
ILS (T/C) (Mus musculus [7]): 0%
ILS (T/C) (Mus musculus [1]): 65%
